From the RNAGym collection of RNA variant scans (doi:10.1126/science.aae0568)
This sample holds only a part of the variants without activity.

B1: tRNA (parent)
chain: GUUCCGUUGGCGUAAUGGUAACGCGUCUCCCUCCUAAGGAGAAGACUGCGGGUUCGAGUCCCGUACGGAACG

Variants of: B1
Assay: yeast fitness relative to wild type (ratio to wild type); higher = fitter; tRNA-Arg(CCU), competitive growth, 37 C, YPD
In short: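 Start and end populations of a pooled competition were compared by 100-nucleotide paired-end sequencing of gene amplicons. The Saccharomyces cerevisiae strains carried tRNA-Arg(CCU) gene variants at the native genomic locus, synthesised with a 3% per-site mutation rate at 69 sites, and competed in YPD at 37°C for 24 hours in six parallel replicates. Darwinian fitness relative to wild type was based on the change in genotype frequencies. Genotypes required ≥ 100 starting reads, and estimates < 0.5 were set to 0.5.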
For GUUCCGUUGGCGUAAUGGUAACGCGUCUCCCUCUUAAGGGGAAGACCGCGGGUUCGAGUCCCGUACGGAACG [C34U A40G U47C], the yeast fitness was no more than 0.5. For GUUCCGUUGGCGUAAUGGUAACGCGUCUCCCUCUUAAGGAGAAGACUGCGGGUUCGAGUCCCGUAUAGAACG [C34U C66U G67A], the yeast fitness was no more than 0.5. For GUUCCGUUGGCGUAAUGGUAACGCGUCUCCCUCUUAAGCAGAAGGCUGCGGGUUCGAGUCCCGUACGGAACG [C34U G39C A45G], the yeast fitness was no more than 0.5. With GUUCCGUUGGCGUAAUGGUAACGCGUCUCCCUCUUAAGGAGAGGACUGCGGGUUCGAGUCCCGUACGGAACG [C34U A43G] the yeast fitness was 0.789. GUUCCGUUGGCGUAAUGGUAACGCGUCUCCCUCUUUAGGAGAAGACUGCGGCUUCGAGUCCCGUACGGUACG [C34U A36U G52C A69U] showed a yeast fitness of no more than 0.5. GUUCCGUUGGCGUAAUGGUAACGCGUCUCCCUCUUAAGGAGAAGACUGCGGGUUCGAGUCCCGUAAGGAACG [C34U C66A] gave a yeast fitness of no more than 0.5. With GUUCCGUUGGCGUAAUGGUAACGCGUCUCCCUCUUAGGGAGAAGACUGCGGGUUCGAGUCCCGUACGGAACG [C34U A37G] the yeast fitness was 0.538. GUUCCGUUGGCGUAAUGGUAACGCGUCUCCCUCUUAAGGAGAAGACUGCGUGUUCGAGUUCUGUCCGGGACG [C34U G51U C60U C62U A65C A69G] gave a yeast fitness of no more than 0.5. For GUUCCGUUGGCGUAAUGGUAACGCGUCUCCCUCUUAAGCAGAAGACUGCGGGUUCGAGUCCCGUACGGAACG [C34U G39C], the yeast fitness was 0.571. Variant GUUCCGUUGGCGUAAUGGUAACGCGUCUCCCUCUUAAGGAGAAGACUGUGGGUUCGAGUCUCGUACGGAACG [C34U C49U C61U] has a yeast fitness of 0.512. Variant GUUCCGUUGGCGUAAUGGUAACGCGUCUCCCUCUUAAGGCGAGGACUGCGGGUUCGAGUCCCGUACGGAACG [C34U A40C A43G] has a yeast fitness of 0.513. Variant GUUCCGUUGGCGUAAUGGUAACGCGUCUCCCUCUUAAGGAGUAGACUGCGGGUUCGAGUCCCGUACGGAACG [C34U A42U] has a yeast fitness of 0.74. With GUUCCGUUGGCGUAAUGGUAACGCGUCUCCCUCUUAAGGAGCAGACUGCGGGUUCGAGUCCCGUACGGAACG [C34U A42C] the yeast fitness was 0.664. Work on GUUCCGUUGGCGUAAUGGUAACGCGUCUCCCUCUUAAGGAGCUGACUGCGGGUUCGAGUCCCGUACGGAACG [C34U A42C A43U] yielded a yeast fitness of no more than 0.5. Variant GUUCCGUUGGCGUAAUGGUAACGCGUCUCCCUCUUAAGGAGAAGACUAGGGGUUCGAGUCCCGUACGGAACG [C34U G48A C49G] has a yeast fitness of 0.563. Variant GUUCCGUUGGCGUAAUGGUAACGCGUCUCCCUCUUAUGGAGAAGACUGCGGGUUCGACUCCCGUACGGAACG [C34U A37U G58C] has a yeast fitness of 0.543. Variant GUUCCGUUGGCGUAAUGGUAACGCGUCUCCCUCUUAAGGAGAAGACUGCGGGUUCGAGUCCCGUACGGUACG [C34U A69U] has a yeast fitness of 0.667. GUUCCGUUGGCGUAAUGGUAACGCGUCUCCCUCUUAAGAAGAAGACUCCGGGUUCGAGUCCCGUUCGGAACG [C34U G39A G48C A65U] showed a yeast fitness of no more than 0.5. GUUCCGUUGGCGUAAUGGUAACGCGUCUCCCUCUUAUGGAGAAGACUGCGGGUUCGACUCCAGUACGGAACG [C34U A37U G58C C62A] showed a yeast fitness of 0.736. In the case of GUUCCGUUGGCGUAAUGGUAACGCGUCUCCCUCUUAAGGAGAAGAUUGCGGGUUCGAGUCCCGUACGGGUCG [C34U C46U A69G A70U], the yeast fitness is reported as no more than 0.5. In the case of GUUCCGUUGGCGUAAUGGUAACGCGUCUCCCUCUUUAGGAGAAGACUGCGGGUUCGAGUCCCGUAUGGAACG [C34U A36U C66U], the yeast fitness is reported as no more than 0.5. With GUUCCGUUGGCGUAAUGGUAACGCGUCUCCCUCUUAAGGAGAACACGGCGGGUUCGAGUCCCGUCGGGAACG [C34U G44C U47G A65C C66G] the yeast fitness was no more than 0.5. Work on GUUCCGUUGGCGUAAUGGUAACGCGUCUCCCUCUUUAGGAGAAGACUGCGGGUUCGAGUCCCGUAUGGUACG [C34U A36U C66U A69U] yielded a yeast fitness of 0.612. Variant GUUCCGUUGGCGUAAUGGUAACGCGUCUCCCUCUUAAGGUGAAGACUGCGGGUUCGAGUCGCGUACGGAACG [C34U A40U C61G] has a yeast fitness of no more than 0.5. In the case of GUUCCGUUGGCGUAAUGGUAACGCGUCUCCCUCUUAAGGAGAAGACUGCGGGUUCGAGUCCUGUACGGAACG [C34U C62U], the yeast fitness is reported as 0.673. Variant GUUCCGUUGGCGUAAUGGUAACGCGUCUCCCUCUUAAGGCGAAGACUGCGGGUUCGAGUCCUGUACGGAACG [C34U A40C C62U] has a yeast fitness of 0.507. In the case of GUUCCGUUGGCGUAAUGGUAACGCGUCUCCCUCUUAAGGAGAAGACUGCGUGUACGAGUUCCGUCCGGAACG [C34U G51U U54A C60U A65C], the yeast fitness is reported as no more than 0.5. Work on GUUCCGUUGGCGUAAUGGUAACGCGUCUCCCUCUUAAGGCGAAGACUGCGGGUUCGAGUCCCGUACGGAACG [C34U A40C] yielded a yeast fitness of 0.613. With GUUCCGUUGGCGUAAUGGUAACGCGUCUCCCUCUUAAGGGGAAGAAUGGGGGUUCGAGUCCCGUGCGGAACG [C34U A40G C46A C49G A65G] the yeast fitness was no more than 0.5. Variant GUUCCGUUGGCGUAAUGGUAACGCGUCUCCCUCUUAAGGAGAACACGGCGGGUUCGAGUCCCGUGCGGAACG [C34U G44C U47G A65G] has a yeast fitness of no more than 0.5. In the case of GUUCCGUUGGCGUAAUGGUAACGCGUCUCCCUCUUAAGGAGAAGACUGUGGGUUCGAGUCCCGUACGGUACG [C34U C49U A69U], the yeast fitness is reported as 0.607. Work on GUUCCGUUGGCGUAAUGGUAACGCGUCUCCCUCUUAAGGAGAAGAGUGCGGGUUCGAGUCCCGUACGGUACG [C34U C46G A69U] yielded a yeast fitness of 0.576. In the case of GUUCCGUUGGCGUAAUGGUAACGCGUCUCCCUCUUAAGGAAAAGACUGCGGGUUCGAGUCCCGUACGGAACG [C34U G41A], the yeast fitness is reported as 0.606. GUUCCGUUGGCGUAAUGGUAACGCGUCUCCCUCUUAAGGAGAAGACUGUGGGUUCGAGUCCCGUACGGAACG [C34U C49U] gave a yeast fitness of 0.866. In the case of GUUCCGUUGGCGUAAUGGUAACGCGUCUCCCUCUUAAGGAGAAGACUGCAGGUUCCAGUCCCGUACGGAACG [C34U G50A G56C], the yeast fitness is reported as 0.662. With GUUCCGUUGGCGUAAUGGUAACGCGUCUCCCUCUUAAGCAGAAGACUGCAGGUUCGAGUCCCGUACGGAACG [C34U G39C G50A] the yeast fitness was 0.557. In the case of GUUCCGUUGGCGUAAUGGUAACGCGUCUCCCUCUUAAGGAGAAGACUGCGGGUUCGAGUCGCGUCGGGAACG [C34U C61G A65C C66G], the yeast fitness is reported as no more than 0.5. In the case of GUUCCGUUGGCGUAAUGGUAACGCGUCUCCCUCUUAAGGAGAAGAUUGCGGGUUCGAGUCCCGAACGGAACG [C34U C46U U64A], the yeast fitness is reported as 0.642.
